The target in assay [1] is Adenosylhomocysteinase (Homo sapiens) (UniProt P23526). As to the kind of experiment: Inhibition of human S-adenosyl-L-homocysteine hydrolase at 281 uM after 4 hrs. An outline of the steps: (§1)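 Human AdoHcy hydrolase (204 nM) was preincubated with inhibitor in buffer A (50 mM, pH 7.2, 1 mM EDTA) at 22 °C, for 0.5 h or 4 h. Residual activity was then read in the synthetic direction: an aliquot was diluted into buffer A with 0.5 mM Ado and 0.5 mM Hcy, held 12 min at 37 °C, and stopped with HClO₄. Duplicates were averaged.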

Assay [2] has the same target. Kind of assay: Inhibition of human S-adenosyl-L-homocysteine hydrolase at 281 uM after 0.5 hrs. In a few lines:
as §1

The target is the same in assay [3]. As to the kind of experiment: Inhibition of human S-adenosyl-L-homocysteine hydrolase after 20 mins.

Adenosylhomocysteinase (Homo sapiens), sequence (P23526 2-432 limits assumed): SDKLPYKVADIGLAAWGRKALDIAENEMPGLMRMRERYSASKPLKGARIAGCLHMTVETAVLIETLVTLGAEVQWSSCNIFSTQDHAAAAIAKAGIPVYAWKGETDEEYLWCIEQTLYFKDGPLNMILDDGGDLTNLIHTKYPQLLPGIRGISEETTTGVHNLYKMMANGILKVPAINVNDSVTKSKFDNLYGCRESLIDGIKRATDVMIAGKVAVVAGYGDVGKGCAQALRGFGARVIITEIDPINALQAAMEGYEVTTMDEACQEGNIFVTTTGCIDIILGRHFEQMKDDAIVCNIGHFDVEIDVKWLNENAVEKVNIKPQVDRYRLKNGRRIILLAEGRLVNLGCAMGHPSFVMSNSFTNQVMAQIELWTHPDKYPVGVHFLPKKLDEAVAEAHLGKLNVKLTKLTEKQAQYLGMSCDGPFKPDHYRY

Broadly, the inhibition is the percentage by which the read-out fell short of the control. As for `Nc1ncnc2c1ncn2[C@@H]1O[C@H](/C=C(/F)CCCC(=O)O)[C@@H](O)[C@H]1O`, the results for the inhibition in assay [1] and in assay [2] were 35.2% and 15.2%, respectively.
In assay [2], `CCOC(=O)CCC/C(F)=C\[C@H]1O[C@@H](n2cnc3c(N)ncnc32)[C@H](O)[C@@H]1O` displayed an inhibition of 14.1%.
Regarding `Nc1ncnc2c1ncn2[C@@H]1O[C@H](/C=C/CCCC(=O)O)[C@@H](O)[C@H]1O`, the inhibition was 92.4% in assay [1] and 28.5% in assay [2].
For the molecule `CCOC(=O)CCC/C=C/[C@H]1O[C@@H](n2cnc3c(N)ncnc32)[C@H](O)[C@@H]1O`, in assay [2], the inhibition is 81%.
As for `Nc1ncnc2c1ncn2[C@@H]1O[C@H](/C=C\CCC(=O)O)[C@@H](O)[C@H]1O`, the inhibition in assay [1] came to 95.5%; in assay [2], 50.5%.
`COC(=O)CC/C=C\[C@H]1O[C@@H](n2cnc3c(N)ncnc32)[C@H](O)[C@@H]1O` had an inhibition in assay [2] of 68.1%.
As for `CCOC(=O)/C=C/C=C/[C@H]1O[C@@H](n2cnc3c(N)ncnc32)[C@H](O)[C@@H]1O`, in assay [3], the inhibition came out at 96.4%.
The same measure, in the same setting: as for `CCOC(=O)/C=C/C=C\[C@H]1O[C@@H](n2cnc3c(N)ncnc32)[C@H](O)[C@@H]1O`, the figure is 98.2%.

The values are drawn from ChEMBL document CHEMBL1150340, “Synthesis of 5'-functionalized nucleosides: S-Adenosylhomocysteine analogues with the carbon-5' and sulfur atoms replaced by a vinyl or halovinyl unit” (Bioorg Med Chem, 2008).
